Shown are actives, neighbours in structure and some others; about 3.1% of the full set was active somewhere.
PHOSPHO1 block = blocks human PHOSPHO1 phosphatase activity. Q8TCT1. recombinant PHOSPHO1, absorbance phosphatase assay. inhibition, % at 13.3 µM. 1.1% of 290,000 active. AID 1565; in the data active = inhibition above about 60%
Target sequence (Q8TCT1 whole entry, looked up): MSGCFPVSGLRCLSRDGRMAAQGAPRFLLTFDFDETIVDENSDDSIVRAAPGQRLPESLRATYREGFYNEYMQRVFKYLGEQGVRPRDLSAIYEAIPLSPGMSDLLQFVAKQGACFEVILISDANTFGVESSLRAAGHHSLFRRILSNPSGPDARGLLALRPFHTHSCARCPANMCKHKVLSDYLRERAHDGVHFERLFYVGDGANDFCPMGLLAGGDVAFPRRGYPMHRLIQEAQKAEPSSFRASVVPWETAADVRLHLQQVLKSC
VIM-2 inhibitor = blocks Pseudomonas aeruginosa VIM-2 metallo-beta-lactamase; inhibition, % at 5.6 µM; 0.89% of 290,000 active; purified VIM-2, nitrocefin hydrolysis, epi-absorbance fluorescence;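 active = inhibition above the mean of all tested compounds plus 3 SD, cutoff set per screening run, cut at about 7.5% in these data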;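 also: red hydrolysis product quenches plate fluorescence so inhibitors raise well fluorescence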
NS3 helicase inh = inhibitors of Hepatitis C virus NS3 helicase | NS3 helicase DNA unwinding, Cy5 molecular beacon fluorescence | inhibition, % at 10.9 µM | 0.56% of 290,000 active;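 active = inhibition above the mean of all tested compounds plus 3 SD, set per campaign, cut at about 35% in these data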
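Compound dosing – single dose, 10.9 µM nominal final, DMSO 0.8% final · System – NS3 helicase fragment of HCV · Buffer or medium – MOPS pH 6.5, MgCl2, DTT, Tween20, BSA · Signal – Cy5 beacon fluorescence read at start and 1 h · Also added – annealed dual-labelled DNA beacon duplex, ATP-started · Schedule – 1 h at 25 °C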
IMP-1 inh = blocks Pseudomonas aeruginosa IMP-1 metallo-beta-lactamase; purified IMP-1, nitrocefin hydrolysis, epi-absorbance fluorescence; inhibition, % at 5.6 µM; AID 1556; 0.45% of 290,000 active;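 active = inhibition above the mean plus 3 SD of all compounds in the same screening run, cut at about 4.5% in these data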
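System – purified recombinant IMP-1 beta-lactamase · Input – IMP-1 dispensed at 0.2 nM · Timing – 15 min preincubation plus 25 min reaction at 25 °C · Signal – Epi-absorbance fluorescence, 480 nm excitation, 530 nm emission · Measure – percent IMP-1 inhibition derived from blank-referenced optical density · Controls – Enzyme-plus-DMSO low control, enzyme-free DMSO high control · Replication – singlicate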
UBC9 SUMO inh = blocks human SUMOylation mediated by UBC9. P63279. HTRF SUMOylation assay, SAE1/SAE2 + UBC9, in vitro. inhibition, % at 35 µM. 0.36% of 290,000 active. AID 2006; in the data active = inhibition above about 50%, passing the limit was not always enough
Target sequence (P63279 whole entry, looked up): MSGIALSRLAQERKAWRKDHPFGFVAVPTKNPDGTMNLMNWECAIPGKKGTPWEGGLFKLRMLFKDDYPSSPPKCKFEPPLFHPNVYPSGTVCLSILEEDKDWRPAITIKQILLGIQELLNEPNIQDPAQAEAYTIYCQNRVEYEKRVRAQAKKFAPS
core dimer inh = HCV core protein dimerization inhibition; 0.33% of 300,000 active; inhibition, % at 5 µM; TR-FRET GST/Flag-core106 dimerization, 1536-well; AID 1899;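 active = inhibition above the mean of all tested compounds plus 3 SD, set per screening campaign, cut at about 45% in these data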
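assay system = GST-tagged and Flag-tagged HCV core protein residues 1-106 | controls = unlabelled core106 and no-GST-core106 wells | incubation = compound-protein-antibody incubation 4 h at 22.5 °C | probe or stimulus = Eu donor and XL665 acceptor anti-tag antibodies | read-out = % inhibition based on acceptor/donor emission ratio | signal = TR-FRET 671 and 617 nm emission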
Hits are given with their value; - = inactive; . = no result shown.

SMILES	PHOSPHO1 block	VIM-2 inhibitor	NS3 helicase inh	IMP-1 inh	UBC9 SUMO inh	core dimer inh
FC(F)(F)c1cnc(-n2cc[nH]c2=S)c(Cl)c1	97.6	-	-	-	-	-
Nc1nc(-c2ccccn2)nc(N)c1Cc1ccc(Cl)cc1Cl	-	-	-	-	-	-
CN1CCN(S(=O)(=O)c2ccc(NC(=S)NC(=O)c3ccc(Cl)cc3)cc2)CC1	-	27.4	-	-	-	.
COc1ccc(Nc2ccccc2C(=O)O)cc1	-	-	-	-	-	-
Cn1ccnc1SCC(=O)NC1CCCCC1	62	-	-	-	-	-
CCOC(=O)c1[nH]c2ccc(Br)cc2c1NC(=O)CCN1CCCCC1	-	-	-	-	-	.
CCC(=O)Nc1cc2nn(-c3ccc(OC)cc3)nc2cc1C	-	-	-	-	-	-
Cc1nnc(SCC(=O)Nc2ccc(N3CCOCC3)cc2)n1-c1ccccc1	63.8	-	-	-	-	-
C=CCNc1nc(NC(C)(C)CO)nc(OC)n1	-	-	-	-	-	-
O=C(Nc1nc2ccccc2s1)c1cc(-c2ccco2)nc2ccccc12	-	-	-	-	-	-
Cc1ccc(CNC(=O)N2CCN(S(=O)(=O)c3ccccc3)CC2)cc1	-	-	-	-	-	-
C=CCOc1ccc(C(=O)O)cc1Cl	-	-	-	-	-	-
S=c1[nH]nc(-c2cccnc2)n1/N=C/c1ccccc1	-	-	-	-	-	-
O=C(CSc1nnc(NC(=O)c2ccccc2Cl)s1)Nc1ccc2c(c1)oc1ccccc12	-	-	-	-	-	49.2
O=C1CCc2ccccc2N1	-	-	-	-	-	-
Cc1ccc(C)c2nc3sc(C(=O)O)cc3cc12	-	9.6	-	-	-	-
O=C(O)C1Nc2ccc(OC(F)(F)F)cc2C2C=CCC12 (stereo unspecified)	.	.	.	.	.	-
CCOC(=O)CSC1=C(C#N)C(=O)NC(c2ccc(OC)cc2)S1 (stereo unspecified)	87	-	-	-	-	-
CCS(=O)(=O)c1ncc(CO)n1CCc1ccccc1	-	-	-	-	-	-
Clc1cccc(Cl)c1CSc1nnc([C@@H]2CCCN2)o1	-	-	-	5.0	-	-
Cc1ccnc2nc(C(=O)Nc3nc4ccccc4s3)nn12	-	-	-	5.0	-	-
CN(C)C(=O)c1cc(C(=O)c2ccc(Cl)cc2Cl)c[nH]1	-	-	-	-	-	-
CCCCC1=CC2=C(c3ccco3)C(=O)C(C)(OC(=O)c3ccc(OC)cc3)C(=O)C2=CN1c1ccc(OC)cc1 (stereo unspecified)	-	.	.	.	-	57.9
Cc1ccc2oc(=O)c3cc(C(=O)NCCN4CCN(C)CC4)sc3c2c1	-	11.7	-	-	-	-
S=c1[nH]nc(-c2ccco2)n1/N=C/C(Cl)=C/c1ccccc1	-	8.1	-	-	-	-
SMILES	PHOSPHO1 block	VIM-2 inhibitor	NS3 helicase inh	IMP-1 inh	UBC9 SUMO inh	core dimer inh
Cc1ccccc1Nc1nc(CSc2nnnn2-c2ccccc2)cs1	95.4	-	-	-	-	-
Nc1c(C(=O)c2ccc(Cl)cc2)sc2nsc(SCCN3CCOCC3)c12	63	-	-	-	-	-
COc1ccc(C(=O)/C=C/Sc2nc3ccccc3o2)cc1	-	-	-	-	-	-
O=C1C(=O)N(Cc2ccncc2)C(c2ccccc2F)/C1=C(\O)c1ccc2c(c1)OCCO2 (stereo unspecified)	-	10.8	-	-	-	-
NC(=O)CCn1c(C(=O)c2cc(Cl)c(N)c(Cl)c2)c2ccccc2[n+]1[O-]	-	7.8	-	-	-	-
O=C(CSc1nnc2c(n1)[nH]c1ccccc12)Nc1ccc2c(c1)OCO2	78	-	-	-	-	-
CCn1c(CN2CCCCCC2=O)nnc1SCc1cnc(-c2ccccc2)s1	62	-	-	-	-	-
O=C(NCC1OCCCN1S(=O)(=O)c1cc(F)ccc1F)C(=O)NC1CCCCC1 (stereo unspecified)	-	-	-	-	-	-
COc1ccc2c(c1)oc(=O)c1cc(OC)ccc12	-	-	-	-	-	-
COc1ccccc1/C=C/C(=O)NCCc1ccccn1	-	-	-	-	-	-
O=C1NC(c2cccs2)Nc2sc3c(c21)CCCC3 (stereo unspecified)	-	-	-	-	-	-
O=C(Cc1cccs1)Nc1nnc(SCC(=O)N2CCCCC2)s1	-	-	-	-	-	-
Nc1ccn(-c2ncc(C(F)(F)F)cc2Cl)c(=O)n1	-	-	-	-	-	-
CCOC(=O)CN(C(=O)CSc1nnc(COc2ccc(OC)cc2)n1C)c1ccccc1	74	-	-	-	-	-
CCC(C)c1ccc(NC(=O)c2c([N+](=O)[O-])cnn2CC)cc1 (stereo unspecified)	-	-	-	-	-	.
CCn1c(SCC(=O)NNC(=O)c2ccccc2)nnc1-c1ccco1	-	-	-	-	-	-
COc1ccc(-c2nc(C(=O)NCCCN3CCOCC3)cc3c2[nH]c2ccccc23)cc1OC	-	12	-	-	-	-
CC(c1ccccc1F)n1cc(C(=O)NCCCc2nc3ccccc3[nH]2)nn1 (stereo unspecified)	-	-	-	-	-	-
COc1ccc(C(=O)CSc2nnc(-c3cccnc3)n2Cc2ccco2)cc1	92	-	-	-	-	-
O=C(C1=NN[C@@H]2C(=O)N(c3cccc(C(F)(F)F)c3)C(=O)[C@H]12)C(c1ccccc1)c1ccccc1	-	-	-	-	-	-
Cc1cc(C)n2c(=S)[nH]nc2n1	96	11	-	-	-	-
CC1=C([N+](=O)[O-])C(c2ccccc2Cl)NC(=O)N1C (stereo unspecified)	60	-	-	-	-	-
Cn1nccc1C(=O)N1CCCC(N2CCN(Cc3ccc4c(c3)OCO4)CC2)C1 (stereo unspecified)	61	-	-	-	-	.
Cc1cc(C)c2c(N)c(S(=O)c3ccc(C(C)(C)C)cc3)sc2n1 (stereo unspecified)	106	-	-	-	-	-
CCN(CC)C(=O)C(=O)Nc1ccc(F)c(Cl)c1	-	-	-	-	-	-
COc1ccc2[nH]c(CN3CCC(n4nccc4NC(=O)C4CC4)CC3)c(C)c2c1	-	-	-	-	-	-
COc1ccc(Cc2nnc(NC(=O)c3ccccc3F)s2)cc1OC	-	-	-	-	93	-
CCOC(=O)CNC(=O)N(CCOC)CC1CCCN(C2Cc3ccccc3C2)C1 (stereo unspecified)	.	-	-	-	-	-
O=C(CSCc1nc2scc(-c3cccs3)c2c(=O)[nH]1)Nc1ccccn1	-	-	-	-	-	-
Brc1ccc(-c2nn3c(-c4ccco4)nnc3s2)o1	99.4	-	-	-	-	-
